Test results: ChEMBL document CHEMBL1123390, “3-Hydroxy-3-methylglutaryl-coenzyme A reductase inhibitors. 3. 7-(3,5-Disubstituted [1,1'-biphenyl]-2-yl)-3,5-dihydroxy-6-heptenoic acids and their lactone derivatives” (J Med Chem, 1986)

Key:
[1] = biological target: T1, 3-hydroxy-3-methylglutaryl-coenzyme A reductase (Rattus norvegicus) (UniProt P51639); assay: Inhibitory potency against purified rat liver HMG-CoA reductase relative to compactin
T1 sequence (whole entry): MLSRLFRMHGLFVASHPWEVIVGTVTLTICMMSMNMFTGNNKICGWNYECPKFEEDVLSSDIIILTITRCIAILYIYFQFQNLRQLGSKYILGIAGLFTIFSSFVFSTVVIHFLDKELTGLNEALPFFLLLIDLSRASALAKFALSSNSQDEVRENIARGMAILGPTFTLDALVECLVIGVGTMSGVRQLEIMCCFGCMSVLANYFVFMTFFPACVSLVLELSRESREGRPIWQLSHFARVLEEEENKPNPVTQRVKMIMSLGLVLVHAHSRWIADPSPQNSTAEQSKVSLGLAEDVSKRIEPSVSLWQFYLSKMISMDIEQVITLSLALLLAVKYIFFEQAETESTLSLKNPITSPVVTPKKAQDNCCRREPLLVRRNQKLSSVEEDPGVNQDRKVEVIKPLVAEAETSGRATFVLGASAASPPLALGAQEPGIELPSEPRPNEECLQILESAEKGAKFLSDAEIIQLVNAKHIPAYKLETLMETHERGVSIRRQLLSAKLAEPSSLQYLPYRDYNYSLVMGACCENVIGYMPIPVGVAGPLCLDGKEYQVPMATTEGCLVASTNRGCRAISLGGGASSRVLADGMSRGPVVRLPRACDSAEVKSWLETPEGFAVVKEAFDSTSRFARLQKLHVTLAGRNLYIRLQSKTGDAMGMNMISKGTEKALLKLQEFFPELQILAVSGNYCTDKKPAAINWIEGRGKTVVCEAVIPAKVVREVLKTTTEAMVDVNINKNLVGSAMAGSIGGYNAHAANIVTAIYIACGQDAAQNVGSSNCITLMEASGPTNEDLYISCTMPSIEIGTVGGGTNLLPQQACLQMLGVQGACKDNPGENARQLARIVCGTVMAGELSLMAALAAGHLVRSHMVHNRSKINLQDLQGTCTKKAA

[2] = biological target: T2, 3-hydroxy-3-methylglutaryl-coenzyme A reductase (Rattus norvegicus, UniProt P51639); assay: Inhibition of solubilized partially purified rat liver HMG-CoA reductase
T2 sequence (P51639 whole entry): T1 sequence (whole entry)
How it was run: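 Enzyme inhibition was tested at four or five test-compound concentrations, and percentage inhibition was plotted against concentration. IC50 came from a straight line fitted to these points by least squares. The full protocol is given in part 1 of the series.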

Row | SMILES | Relative potency [1] | IC50 [2] [nM]
1 | O=C1C[C@H](O)C[C@@H](/C=C/c2ccccc2-c2ccccc2)O1 | 0.63 | –
2 | O=C1C[C@H](O)C[C@@H](/C=C/c2ccc(Cl)cc2Cl)O1 | 0.06 | –
3 | Cc1cc(C)c(/C=C/[C@@H]2C[C@@H](O)CC(=O)O2)c(/C=C/c2ccc(Cl)cc2)c1 | 2.4 | 630
4 | COc1cccc(-c2cc(Cl)cc(Cl)c2/C=C/[C@@H]2C[C@@H](O)CC(=O)O2)c1 | 26 | 50
5 | Cc1cc(C)c(/C=C/[C@@H]2C[C@@H](O)CC(=O)O2)c(-c2ccc(F)c(C)c2)c1 (stereo in doubt; 110(-)) [listing 1 of 2 here] | 0.18 | –
6 | O=C1C[C@H](O)C[C@@H](/C=C/c2c(Cl)cc(Cl)cc2-c2ccccc2)O1 | 26 | 80
7 | O=C1C[C@H](O)C[C@@H](/C=C/c2c(Cl)cc(Cl)cc2CCc2ccccc2)O1 | 2.8 | 430
8 | CCc1cccc(-c2cc(Cl)cc(Cl)c2/C=C/[C@@H]2C[C@@H](O)CC(=O)O2)c1 | 30 | 44
9 | O=C1C[C@H](O)C[C@@H](/C=C/c2c(Cl)cc(Cl)cc2-c2ccc(F)cc2)O1 (stereo in doubt; 100(+)h) [listing 2 of 2 here] | 280 | –
10 | O=C1C[C@H](O)C[C@@H](/C=C/c2c(Cl)cc(Cl)cc2-c2ccc(F)cc2)O1 (stereo in doubt; 100(i)i) [listing 1 of 2 here] | – | 260
11 | O=C1C[C@H](O)C[C@@H](/C=C/c2c(Cl)cc(Cl)cc2-c2ccc(F)cc2)O1 (stereo in doubt; 100(i)i) [listing 2 of 2 here] | 5 | –
12 | O=C1C[C@H](O)CC(CCc2c(Cl)cc(Cl)cc2Cc2ccccc2)O1 (some centres undefined) | 4.3 | 530
13 | Cc1cc(C)c(/C=C/[C@@H]2C[C@@H](O)CC(=O)O2)c(-c2ccc(F)c(CO)c2)c1 | 26.5 | 49
14 | O=C1C[C@H](O)CC(CCc2c(Cl)cc(Cl)cc2-c2ccccc2)O1 (some centres undefined) | 18 | 100
15 | COc1ccc(-c2cc(Cl)cc(Cl)c2/C=C/[C@@H]2C[C@@H](O)CC(=O)O2)cc1 | 2.6 | 470
16 | O=C1C[C@H](O)C[C@@H](/C=C/c2c(Cl)cc(Cl)cc2-c2cc(Cl)cc(Cl)c2)O1 | 78 | 37
17 | O=C1C[C@H](O)CC(CCc2ccccc2-c2ccccc2)O1 (some centres undefined) | 0.44 | 44000
18 | Cc1ccc(-c2cc(Cl)cc(Cl)c2/C=C/[C@@H]2C[C@@H](O)CC(=O)O2)cc1 | 11 | 190
19 | Cc1cc(C)c(/C=C/[C@@H]2C[C@@H](O)CC(=O)O2)c(-c2ccc(F)c(C)c2)c1 (stereo in doubt; 110) [listing 1 of 2 here] | 171 | –
20 | O=C1C[C@H](O)C[C@@H](/C=C/c2c(F)cc(F)cc2-c2ccc(F)cc2)O1 | 3.5 | 860
21 | O=C1C[C@H](O)C[C@@H](/C=C/c2c(Cl)cc(Cl)cc2-c2cccc(F)c2)O1 | 38.6 | 70
22 | O=C1C[C@H](O)C[C@@H](/C=C/c2c(Cl)cc(Cl)cc2-c2ccc(F)cc2)O1 (stereo in doubt; 100) [listing 2 of 2 here] | 100 | –
23 | Cc1cc(C)c(/C=C/[C@@H]2C[C@@H](O)CC(=O)O2)c(-c2ccc(F)c(C)c2)c1 (stereo in doubt; 110 (+)) [listing 1 of 2 here] | 289 | –
24 | Cc1ccccc1-c1cc(Cl)cc(Cl)c1/C=C/[C@@H]1C[C@@H](O)CC(=O)O1 | 3.2 | 370
25 | Cc1cc(F)ccc1-c1cc(Cl)cc(Cl)c1/C=C/[C@@H]1C[C@@H](O)CC(=O)O1 | 33 | 36
26 | O=C1C[C@H](O)C[C@@H](/C=C/c2c(Cl)cc(Cl)cc2-c2ccc(Cl)cc2)O1 | 58 | 36
27 | Cc1cc(C)c(/C=C/[C@@H]2C[C@@H](O)CC(=O)O2)c(-c2ccc(F)c(C)c2)c1 (stereo in doubt; 110(-)) [listing 2 of 2 here] | – | 7300

Second part, the compound after the results:

Row | Relative potency [1] | IC50 [2] [nM] | SMILES
28 | – | 24 | O=C1C[C@H](O)C[C@@H](/C=C/c2c(Cl)cc(Cl)cc2-c2ccc(F)cc2)O1 (stereo in doubt; 100) [listing 1 of 2 here]
29 | 115 | 13 | Cc1cc(C)cc(-c2cc(Cl)cc(Cl)c2/C=C/[C@@H]2C[C@@H](O)CC(=O)O2)c1
30 | 123 | 13 | Cc1ccc(C)c(-c2ccc(Cl)c(Cl)c2)c1/C=C/[C@@H]1C[C@@H](O)CC(=O)O1
31 | 45 | 22 | Cc1cc(C)c(CCC2C[C@@H](O)CC(=O)O2)c(-c2ccc(F)c(C)c2)c1 (some centres undefined)
32 | – | 5 | O=C1C[C@H](O)C[C@@H](/C=C/c2c(Cl)cc(Cl)cc2-c2ccc(F)cc2)O1 (stereo in doubt; 100(+)h) [listing 1 of 2 here]
33 | 96 | 13 | Cc1cc(C)c(/C=C/[C@@H]2C[C@@H](O)CC(=O)O2)c(-c2ccc(F)cc2)c1
34 | 94 | 16 | Cc1cccc(-c2cc(Cl)cc(Cl)c2/C=C/[C@@H]2C[C@@H](O)CC(=O)O2)c1
35 | 175 | 8 | Cc1cc(C)c(/C=C/[C@@H]2C[C@@H](O)CC(=O)O2)c(-c2ccc(Cl)c(Cl)c2)c1
36 | 116 | 25 | O=C1C[C@H](O)C[C@@H](/C=C/c2c(Cl)cc(Cl)cc2-c2ccc(Cl)c(Cl)c2)O1
37 | 100 | 29 | Cc1cc(-c2cc(Cl)cc(Cl)c2/C=C/[C@@H]2C[C@@H](O)CC(=O)O2)ccc1F
38 | 80 | 15 | Cc1cc(C)cc(-c2cc(C)cc(C)c2/C=C/[C@@H]2C[C@@H](O)CC(=O)O2)c1
39 | 92 | 13 | Cc1cc(Cl)c(/C=C/[C@@H]2C[C@@H](O)CC(=O)O2)c(-c2ccc(F)c(C)c2)c1
40 | 40 | 30 | Cc1cc(-c2cccc(Cl)c2/C=C/[C@@H]2C[C@@H](O)CC(=O)O2)ccc1F
41 | 233 | 6 | Cc1cc(-c2cc(Cl)cc(C)c2/C=C/[C@@H]2C[C@@H](O)CC(=O)O2)ccc1F
42 | – | 7.6 | Cc1cc(C)c(/C=C/[C@@H]2C[C@@H](O)CC(=O)O2)c(-c2ccc(F)c(C)c2)c1 (stereo in doubt; 110 (+)) [listing 2 of 2 here]
43 | 150 | 10 | Cc1cc(C)c(/C=C/[C@@H]2C[C@@H](O)CC(=O)O2)c(-c2cc(C)c(F)c(C)c2)c1
44 | – | 7 | Cc1cc(C)c(/C=C/[C@@H]2C[C@@H](O)CC(=O)O2)c(-c2ccc(F)c(C)c2)c1 (stereo in doubt; 110) [listing 2 of 2 here]
